PostGolgi ctrl: growth of the yeast control strain, post-Golgi counter-screen; efflux-deficient yeast background strain, growth absorbance A615, 16 h; inhibition, % at 10 µM; 5% of 98,000 active
BB579 growth dn: chemicals that inhibit yeast BB579 growth in restrictive medium (lifespan-shortening candidates). S. cerevisiae BB579 growth, OD615, 48 h. inhibition, % at 10 µM. 0.51% of 140,000 active;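 active = inhibition above a set limit, 3 SD over the mean compound inhibition, cut at about 44% in these data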
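controls = amphotericin B 10 µg/mL, positive | assay system = DeaD yeast strain BB579 | schedule = 48 h compound exposure at 30 °C after 4 h preincubation | detection = OD615 turbidity measurement | medium = restrictive CSMM-D medium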
Yeast life ext: extends the lifespan of yeast. S. cerevisiae growth with nicotinamide, OD615; deaD strain in restrictive glucose medium. inhibition of the nicotinamide effect, % at 10 µM. 0.68% of 130,000 active;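 active = inhibition above a set limit, placed 3 SD over the median of all compounds, cut at about 26% in these data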;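 also: 0% = nicotinamide-treated wells and 100% = cells grown without nicotinamide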
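Measured by: optical density (absorbance) at 615 nm; System: modified budding yeast, DeaD strain; Medium: restrictive CSMM-D dextrose medium; Timing: 4 h preincubation then 48 h treatment at 30 °C.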
PostGolgi yeast: growth inhibition of a yeast mutant, post-Golgi transport screen; inhibition, % at 10 µM; post-Golgi transport phenotypic cell assay; 0.9% of 98,000 active;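 also: yeast cells grown in 1536-well plates; yeast grown about 18 h at 30C before absorbance read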
An asterisk follows results filed as active; . = no result shown. This is one part of a sample in which hits are shown more often than they occur. Rule as the data show it, unless noted: active = inhibition above about 30%; inactive = the rest.

SMILES	PostGolgi ctrl	BB579 growth dn	Yeast life ext	PostGolgi yeast
COc1ccc(Cn2nnnc2C(c2cc3cc(C)ccc3[nH]c2=O)N2CCOCC2)cc1 (centres undefined)	44*	-64	-3	13
O=C(NCCN1C(=O)S/C(=C\c2ccccc2)C1=O)c1cc(S(=O)(=O)N2CCOCC2)c(Cl)cc1Cl	.	-50	-5	.
CC(=O)Nc1ccc(S(=O)(=O)Nc2nc3ccccc3s2)cc1	7	-48	-11	1
O=S(=O)(C=C(c1ccccc1)c1ccccc1)c1ccccc1	36*	-39	3	-5
COC(=O)c1[nH]c2ccc(F)cc2c1NC(=O)CCN1CCN(Cc2ccc3c(c2)OCO3)CC1	6	-49	-24	13
CC1(c2cc([N+](=O)[O-])cc([N+](=O)[O-])c2)CC(C)(C)N(C(=O)c2ccccc2)c2ccccc21 (centres undefined)	21	-35	-1	2
COc1ccc(OCC(=O)Nc2ccc3c(c2)nc(CN2CCCC2)n3C)cc1	3	-22	-4	-1
CC(C)CC(C(=O)Nc1oc(-c2ccco2)c(-c2ccco2)c1C#N)N1C(=O)c2ccccc2C1=O (centres undefined)	-2	-17	-4	-2
Cc1cc(C)n2[nH]c(=O)c(N=Nc3cccc(Cl)c3)c2n1	39*	-52	-19	-6
CC(c1ccco1)N(C(=O)c1ccccc1NS(=O)(=O)c1ccc(Cl)c([N+](=O)[O-])c1)c1ccccn1 (centres undefined)	.	-25	40*	.
O=C(CCc1nc(-c2cccs2)no1)NCc1ccc(F)cc1Cl	14	-16	-4	4
O=C1CC(c2ccc3c(c2)OCO3)CN1 (centres undefined)	-4	1	-15	17
O=C1NN(c2ccccc2)C(=O)/C1=C/c1coc2ccccc2c1=O	.	-14	26*	.
Cn1c(=O)c2ncn(CC(=O)NCCOc3ccccc3)c2n(C)c1=O	1	10	-1	30*
Cc1cc(C(=O)N2CCN(C/C=C/c3ccccc3)CC2)cs1	-9	-24	-11	-2
COc1ccc(/C=C/c2ccncc2)c2ccccc12	43*	-64	-16	-1
COC(=O)c1ccc2c(c1)NC(=O)C(N1CCOCC1)S2 (centres undefined)	14	0	-4	-1
O=C1CCCC2=C1C(c1ccccc1)CC(=O)N2c1ccccc1 (centres undefined)	35*	-33	-18	-2
O=[N+]([O-])c1cc(S(=O)(=O)N2CCCC2)ccc1N/N=C/c1cccnc1	.	-43	6	.
CCOC(=O)C1CCN(CC(=O)Nc2c(C(=O)OC)[nH]c3ccc(Cl)cc23)CC1	10	-31	-18	3
CCn1cc(C(=O)OCC(=O)Nc2ccc(S(=O)(=O)N3CCCC3)cc2)c(=O)c2ccc(C)nc21	0	-22	8	2
Cc1cccc(NCc2nc3ccccc3n2Cc2ccccc2)c1	66*	-24	24	54*
Nc1ccc(N2CCN(c3ccc(Cl)c(Cl)c3)CC2)cc1	.	7	-6	.
Cc1nc2c(C(=O)N3CCN(C)CC3)cnn2c(C)c1Cc1ccc(Cl)cc1	5	-20	6	0
CC1CC(C)CN(S(=O)(=O)c2ccc(C(=O)Nc3nnc(-c4cccs4)o3)cc2)C1 (centres undefined)	23	-35	-5	-2
SMILES	PostGolgi ctrl	BB579 growth dn	Yeast life ext	PostGolgi yeast
O=C1CC(N2CCN(C3CC(=O)N(CCc4ccccc4)C3=O)CC2)C(=O)N1CCc1ccccc1 (centres undefined)	47*	-30	-3	-2
C/C(CC(C)(C)C1CCCCC1)=N\NC(N)=S	100*	-8	-17	107*
N#CC(C#N)=c1ccc2c(c1)N1C3=C(CCCC3)CC3CCCCC31N=2 (centres undefined)	50*	1	15	44*
COc1ccc(OC)c(-c2cnc(OC(C)(C)C)nc2OC(C)(C)C)c1	.	-27	10	.
Cc1nc(Cl)sc1C(=O)Nc1ccc(Cl)cc1	.	-46	-7	.
FC(F)(F)c1cccc(NC(=S)NCC2COc3ccccc3O2)c1 (centres undefined)	.	-38	1	.
Cc1c(NC(=O)C(C)Sc2nc3ccccc3c(=O)n2CCO)c(=O)n(-c2ccccc2)n1C (centres undefined)	-6	-29	-3	-6
CN(CC(=O)N1CCN(c2ccccc2)CC1)S(=O)(=O)c1cnc[nH]1	36*	-38	-4	3
Cn1c(=O)n(C/C=C/c2ccccc2)c(=O)c2c1nc1n2CCCN1Cc1ccccc1	32*	-36	-14	-1
NC(=O)CSc1nc2c(c(=O)n1-c1ccccc1)C1(CCCCC1)Cc1ccccc1-2	.	-9	1	.
CCOC(=O)C1=C(C)N(C)C(=S)NC1c1ccccc1Cl (centres undefined)	14	-29	-21	5
Cc1cccc(C)c1NC(=O)c1ccc(-c2ccc(Cl)cc2Cl)o1	46*	-40	-8	-6
CCCCCCCN1N=C(C)C(C(=O)c2ccccc2)C1=O (centres undefined)	-4	26	-27	-3
COc1ccc(-c2cc(C(F)(F)F)nc(N3CCOCC3)n2)cc1OC	9	15	-10	-4
CC(C)CCn1c(N2CCN(c3cccc(Cl)c3)CC2)nc2c1c(=O)[nH]c(=O)n2C	35*	-74	-8	3
Cc1ccc(S(=O)(=O)Cc2ccc(C(=O)OCc3ccccc3)cc2)cc1	35*	-28	-2	-4
Cc1cccc(C)c1-n1nnnc1C1(Nc2ccccc2)CCCCC1	44*	-33	-1	4
CCCn1c(-c2ccc(OC)cc2)nc2ccccc21	17	-80	53	8
CCN1C(=O)S/C(=C\c2ccc(N3CCOCC3)cc2C)C1=O	35*	-24	-3	8
COC(=O)CC1=NN(c2ccccc2)C(=O)/C1=C\c1ccc(OC)cc1	.	-38	53*	.
Cc1ccc(C(=O)N/C(=C\c2cccs2)C(=O)NCCCn2ccnc2)cc1C	2	-12	-7	-7
CCCCN=C(NNc1ccc(Br)cc1)C(=O)OCC	.	97*	-13	.
Cc1ccc(-n2ncc3c(=O)n(CC(=O)OCc4ccccc4)cnc32)cc1	36*	-15	-23	-2
Cc1ccc(S(=O)(=O)Nc2cccc3ncccc23)s1	36*	-13	1	-2
COc1cccc(C(CC(=O)Nc2cccc3ccccc23)NC(=O)c2ccccc2)c1 (centres undefined)	1	-12	-1	-9
SMILES	PostGolgi ctrl	BB579 growth dn	Yeast life ext	PostGolgi yeast
O=C1CN(C(=O)c2ccccc2F)c2ccccc2N1	1	-33	-3	0
O=C1c2ccccc2C(=O)N1CCSc1nnc(-c2ccco2)n1Cc1ccccc1	37*	-60	1	3
CCOc1ccc(OCC)c(NC(=O)CCCN2C(=S)NC(C)(C)CC2C)c1 (centres undefined)	.	7	-4	.
O=C(CCC(=O)OCC(=O)c1ccc(F)cc1)NC1CCCCC1	4	-9	-11	40*
Cc1cc(C)nc(N/C(=N\S(=O)(=O)Cc2ccccc2)Nc2ccc(F)c(Cl)c2)n1	.	-25	8	.
S=C(c1ccc(N2CCCC2)cc1)N1CCCCC1	11	-33	-12	-10
O=C(Nc1ccc2c(c1)OCCO2)C1CCN(C(=O)c2ccccc2)CC1	31*	-44	-10	-5
CCOc1cccc2c1OC(c1cc(OC)c(OC)c(OC)c1)N1N=C(c3ccc(C)o3)CC21 (centres undefined)	.	-16	0	.
N#Cc1ccsc1NC(=O)COC(=O)c1cc2ccccc2cc1O	.	-19	-2	.
O=C1NN(c2ccc(F)cc2)C(=O)/C1=C\C=C\c1ccco1	.	-14	32*	.
CN(C)CCCNC(=O)c1ccc(-c2nc(-c3ccc(Cl)cc3)cs2)cc1	38*	38	-17	-1
CC(C)CC(=O)N1CCN(S(=O)(=O)c2ccc(F)cc2)CC1	39*	-71	-13	-6
Cc1ccc(S(=O)(=O)Nc2cccnc2)cc1	5	5	-14	-3
Cc1[nH]nc2nc3c(c(OC(=O)c4ccccc4)c12)c(=O)n(C)c(=O)n3C	13	23	52*	6
